Published values from different studies.
Protocols differ between the studies behind these lines.
Target: Serine/threonine-protein kinase PLK1 (PLK1, Homo sapiens, UniProt P53350)

For `COc1cc(Cl)c(C(=O)N[C@@H](CN[C@H]2CC[C@@H](N)CC2)Cc2ccc(C#N)cc2)cc1-c1ccc(CN[C@H](C)c2ccc(C)cc2)o1`, the remaining activity was 94% (enzyme activity; inhibitor; 1 µM).
The remaining activity of `Cc1[nH]c(/C=C2\C(=O)Nc3ccc(F)cc32)c(C)c1C(=O)N[C@H]1CCN(C(=O)N(C)C)C1` is reported as 126% (enzyme activity; inhibitor; 0.1 µM).
With `COc1cc(/C=C/C(=O)CC(=O)/C=C/c2ccc(O)c(OC)c2)ccc1O` the activity vs control was 75% (enzyme activity; inhibitor; 1 µM).
`CCN(CC)CCNC(=O)c1c(C)[nH]c(/C=C2\C(=O)Nc3ccc(F)cc32)c1C` has a remaining signal of 96.4% (cell-free assay; 0.5 µM).
The remaining activity of `CC(C)(C)c1nc2c(s1)c1nc(N)ncc1c1ccc(NS(=O)(=O)c3c(F)cccc3F)c(F)c12` is reported as 101% (enzyme activity; inhibitor; radiometric; 1 µM).
`CCOc1cc(-c2nncn2C)ccc1Nc1ncc2cc(C)nc(NCC(C)(C)C)c2n1` gave an inhibition of 17% (enzyme activity; inhibitor; FRET; 1 µM).
The activity vs control of `FC(F)(F)Oc1cccc(-c2cnc3ccc(-c4ccncc4)nn23)c1` is reported as 98% (enzyme activity; inhibitor; radiometric; 5 µM).
`CC(C)(C)C(=O)c1sc(NC2CCCCC2)nc1N` has a remaining activity of 93% (enzyme activity; inhibitor; 10 µM).
With `Cc1sc(C(=O)NC2COC2)cc1-n1cc(NC(=O)Nc2c(F)cccc2Cl)cn1` the remaining activity was 102% (enzyme activity; inhibitor; 10 µM).
`O=C1NC(=O)c2cc(Nc3ccc(F)cc3)c(Nc3ccc(F)cc3)cc21` gave a remaining signal of 99.9% (cell-free assay; 0.5 µM).
With `COc1cc2ncnc(Nc3ccc(Oc4ccccc4)c(C)c3C)c2cc1OC` the inhibition was -1% (enzyme activity; inhibitor; 1 µM).
The remaining binding of `Cn1cc(Cl)c2c(Oc3c(F)cc(Nc4cc(Cl)nc(N)n4)cc3F)ccnc21` is reported as 83% (cell-free assay; competition with immobilised ligand; 0.1 µM).
For `Cc1ccc(C(=O)Nc2ccc(CN3CCN(C)CC3)c(C(F)(F)F)c2)cc1C#Cc1cnc2cccnn12`, the remaining activity was 96% (enzyme activity; inhibitor; 23.5 nM).
`CN(C)C1CCN(CC#Cc2nn(C3CCCC3)c3nc(NCc4ccccc4)ncc23)C1` (stereo not drawn) gave an inhibition of -1% (enzyme activity; inhibitor; FRET; 0.1 µM).
The remaining binding of `CN(c1ccnc(CNc2nc(Nc3ccc4c(c3)CC(=O)N4)ncc2C(F)(F)F)n1)S(C)(=O)=O` is reported as 7.6% (cell-free assay; competition with immobilised ligand; 1 µM).
The inhibition of `CN(c1ncccc1CNc1nc(Nc2ccc3c(c2)CC(=O)N3)ncc1C(F)(F)F)S(C)(=O)=O` is reported as 22.1% (enzyme activity; inhibitor; 1 µM).
The remaining binding of `O=C(Nc1cccnn1)N1CC(C/C=C/c2cncc(Oc3ccc(C(F)(F)F)cn3)n2)C1` is reported as 87% (cell-free assay; competition with immobilised ligand; 1 µM).
The remaining activity of `Oc1cccc(-c2nc(N3CCOCC3)c3oc4ncccc4c3n2)c1` is reported as 93% (enzyme activity; inhibitor; 10 µM).
For `COc1cc(Nc2cnc(C#N)c(O[C@H](C)CN(C)C)n2)ncc1-c1cnn(C)c1`, the remaining activity was 88% (enzyme activity; inhibitor; radiometric; 1 µM).
For `CC(=O)C1=C(C)N(c2cccc(C(F)(F)F)c2)C(=O)N[C@@H]1c1ccc(C#N)nc1`, the remaining binding was 100% (cell-free assay; competition with immobilised ligand; 1 µM).
For `Cc1cnc(NC2CCOCC2)nc1-n1cnc(C(=O)NC(CN)c2cc(F)cc(Cl)c2)c1` (stereo not drawn), the remaining activity was 103% (enzyme activity; inhibitor; radiometric; 1 µM).
With `CCN1CCN(Cc2ccc(NC(=O)c3ccc(C)c(Oc4ccnc5[nH]ccc45)c3)cc2C(F)(F)F)CC1` the inhibition was -16.2% (target engagement in cells; inhibitor; chemoproteomics; Huh-7; 1 µM).
The remaining binding of `Cc1c(NC(=O)c2cc(C(N)=O)nc3cc(F)ccc23)c(C(F)(F)F)nn1Cc1ccc(C(C)(C)C)cc1` is reported as 99% (cell-free assay; competition with immobilised ligand; 1 µM).
The inhibition of `O=C(CSc1nc2nccnc2c(=O)n1CCc1ccccc1)Nc1nccs1` is reported as 8% (enzyme activity; inhibitor; 10 µM).
`O=c1cc(N2CCOCC2)oc2c(-c3ccccc3)cccc12` gave a remaining signal of 67.1% (cell-free assay; 0.5 µM).
`CC(C)CC(=O)N1CCc2nc(-c3ccc(Br)cc3)nc(N(C)Cc3ccccc3)c2C1` has a remaining binding of 100% (cell-free assay; competition with immobilised ligand; 0.1 µM).
With `Cc1ccc(NC(=O)c2ccc(CN3CCN(C)CC3)cc2)cc1Nc1nc(-c2cccnc2)cs1` the remaining signal was 101% (cell-free assay; 0.5 µM).
With `Cc1cc(NC(=O)c2cccc3cc(-c4cccc5[nH]nc(N)c45)ccc23)ccc1F` the activity vs control was 92% (enzyme activity; inhibitor; 0.1 µM).
`CC(C)(O)[C@H]1CC[C@H](Nc2ccc3ncc(-c4cccc(C(F)(F)F)c4)n3n2)CC1` gave a remaining activity of 94.4% (enzyme activity; inhibitor; 1 µM).
The remaining binding of `O=C(Nc1ccc(Oc2ccc(F)cc2)cc1)N1CCc2ncccc2[C@H]1c1ccc(F)cc1` is reported as 78% (cell-free assay; competition with immobilised ligand; 1 µM).
`Nc1nc(Nc2ccccc2)sc1C(=O)c1c(F)cccc1F` has a remaining activity of 86% (enzyme activity; inhibitor; 10 µM).
`CNCc1ccccc1-c1csc([C@@H](C)Nc2nc(C)nc3cc(OC)c(OC)cc23)c1` has a remaining binding of 80% (cell-free assay; competition with immobilised ligand; 1 µM).
For `Nc1ncnc2occ(-c3ccc(NC(=O)Nc4cc(C(F)(F)F)ccc4F)cc3)c12`, the remaining signal was 100% (cell-free assay; inhibitor; 20 µM).
